Data reported in ChEMBL document CHEMBL1125375, “Synthesis and structure-activity relationships of acyclic omega chain conjugated diene analogues of enisoprost” (1992).
Calls of active or inactive are those of the source. The calls are words filed in the database; no cut-off is given here.

How the values were obtained:
[1] = test system: Canis familiaris; assay: Gastric antisecretory activity in food stimulated pavlov dogs by intrapouch administration; format: functional; conditions: Canis lupus familiaris
Method in brief: (§1)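 Adult female beagles (6–11 kg) with innervated Pavlov gastric pouches, food-deprived 14 h with water. After 30 min basal collection, prostaglandin in buffer-ethanol vehicle given into pouch via Thomas cannula; 30 min later pouch emptied and secretion stimulated by feeding canned dog food. Juice collected at 30-min intervals over 4 h; total acid output = volume × acidity. Percent reduction from control over 4 h.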

[2] = test system: Rattus norvegicus; assay: Compound was evaluated for diarrheagenic side effects in adult male rats by intragastric administration; format: functional; conditions: po
Method in brief: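 Adult Charles River male rats, 210–230 g, individually housed, fasted 24 h with water ad libitum. Logarithmically graded prostaglandin doses given orally (N = 6–12). Diarrhea scored all-or-none for 8 h after dosing.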

[3] = Selectivity ratio was evaluated by the quotient of diarrheal ED50 value divided by antisecretory ED50 x 10 E-3; format: functional
Method in brief: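 Quotient of diarrheal ED50 (male rats, oral graded doses, all-or-none diarrhea over 8 h) over antisecretory ED50 (Pavlov pouch beagles, intrapouch dosing, percent reduction of food-stimulated 4-h total acid output). Antisecretory ED50 from linear regression of dose-response, 3–6 doses and 2–4 dogs per dose.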

[4] = test system: Canis familiaris; assay: Gastric antisecretory activity in food stimulated pavlov dogs by intrapouch administration; Inactive at 3.0 ug/Kg; format: functional, organism-based; conditions: Canis lupus familiaris; method in brief: as §1

Q: For C=C/C=C/[C@](C)(O)C/C=C/[C@H]1[C@H](O)CC(=O)[C@@H]1CC/C=C\CCC(=O)OC, which ED50 [1] is on record?
A: 0.007 µg/kg

Q: And the ED50 [2]?
A: 243 µg/kg

Q: What about the Ratio [3] of the same compound?
A: 35

Q: What does the source list for CCCCC(C)(O)C/C=C/[C@H]1[C@H](O)CC(=O)[C@@H]1CC/C=C\CCC(=O)OC (stereo not given in full) [ENISOPROST]?
A: ED50 [1]: 0.023 µg/kg; ED50 [2]: 49 µg/kg; Ratio [3]: 2

Q: What does the source list for C=C/C=C(\C)[C@](C)(O)C/C=C/[C@H]1[C@H](O)CC(=O)[C@@H]1CC/C=C\CCC(=O)OC?
A: ED50 [2]: > 3160 µg/kg; ED50 [4]: inactive

Q: For C/C=C(C)/C=C/[C@](C)(O)C/C=C/[C@H]1[C@H](O)CC(=O)[C@@H]1CC/C=C\CCC(=O)OC, which ED50 [1] is on record?
A: 0.003 µg/kg

Q: And the ED50 [2]?
A: 185 µg/kg

Q: What about the Ratio [3] of the same compound?
A: 62

Q: With COC(=O)CC/C=C\CC[C@H]1C(=O)C[C@@H](O)[C@@H]1/C=C/C[C@@](C)(O)/C=C/C(C)=C(C)C as the compound, how does the ED50 [1] read?
A: 0.06 µg/kg

Q: And the ED50 [2]?
A: > 3160 µg/kg

Q: What about the Ratio [3] of the same compound?
A: > 53

Q: What does the source list for C=C/C(C)=C/[C@](C)(O)C/C=C/[C@H]1[C@H](O)CC(=O)[C@@H]1CC/C=C\CCC(=O)OC?
A: ED50 [1]: 0.71 µg/kg; ED50 [2]: 1030 µg/kg; Ratio [3]: 1.4

Q: Which results are given for C/C=C/C=C/[C@](C)(O)C/C=C/[C@H]1[C@H](O)CC(=O)[C@@H]1CC/C=C\CCC(=O)OC?
A: ED50 [1]: 0.03 µg/kg; ED50 [2]: 250 µg/kg; Ratio [3]: 8

Q: Which ED50 [1] does the source give for C/C=C\C=C\[C@](C)(O)C/C=C/[C@H]1[C@H](O)CC(=O)[C@@H]1CC/C=C\CCC(=O)OC here?
A: 0.009 µg/kg

Q: What about the ED50 [2] of the same compound?
A: 306 µg/kg

Q: And the Ratio [3]?
A: 34

Q: Which results are given for C/C=C(C)\C=C\[C@](C)(O)C/C=C/[C@H]1[C@H](O)CC(=O)[C@@H]1CC/C=C\CCC(=O)OC?
A: ED50 [1]: 0.016 µg/kg; ED50 [2]: 1230 µg/kg; Ratio [3]: 76

Q: With COC(=O)CC/C=C\CC[C@H]1C(=O)C[C@@H](O)[C@@H]1/C=C/C[C@@](C)(O)/C=C/C=C(C)C as the compound, how does the ED50 [1] read?
A: 0.06 µg/kg

Q: What about the ED50 [2] of the same compound?
A: > 3160 µg/kg

Q: What about the Ratio [3] of the same compound?
A: > 53

Q: For C=C(C)/C=C/[C@](C)(O)C/C=C/[C@H]1[C@H](O)CC(=O)[C@@H]1CC/C=C\CCC(=O)OC, which ED50 [1] is on record?
A: 0.002 µg/kg

Q: What about the ED50 [2] of the same compound?
A: 420 µg/kg

Q: What about the Ratio [3] of the same compound?
A: 210

Q: What does the source list for COC(=O)CC/C=C\CC[C@H]1C(=O)C[C@@H](O)[C@@H]1/C=C/C[C@@](C)(O)/C=C/C1=CCCC1?
A: ED50 [1]: 0.02 µg/kg; ED50 [2]: > 3160 µg/kg; Ratio [3]: > 158
